{"source": "ChEMBL document CHEMBL1122782", "about": "“Bulky amine analogues of ketoprofen: potent antiinflammatory agents” (J Med Chem, 1984)", "key": {"[1]": {"system": "Rattus norvegicus", "assay": "The percent inhibition was calculated from the average differences in hind paw volume between the adjuvant injected controls and the adjuvant-injected medicated rats at 0.08 mmol/kg; 50-59", "type": "functional"}, "[2]": {"system": "Rattus norvegicus", "assay": "The mean increase in paw volume was compared between drug treated groups and placebo to calculate the percent inhibition in rats at 0.02 mmol/kg by carrageenan Edema Assay; 0-19", "type": "functional"}, "[3]": {"system": "Rattus norvegicus", "assay": "The mean increase in paw volume was compared between drug treated groups and placebo to calculate the percent inhibition in rats at 0.02 mmol/kg by carrageenan Edema Assay; 50-59", "type": "functional"}, "[4]": {"system": "Rattus norvegicus", "assay": "Ulcerogenicity was measured in stomach during the 3 week adjuvant arthritis test, no of animals with ulcers out of 8 animals tested at 0.02 mM/kg (8.76 mg) was reported", "type": "functional", "how_it_was_run": "(§1)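 Male Sprague-Dawley rats (200–230 g) were injected in the plantar tissue of one hind paw with 0.1 mL of 0.6% M. butyricum suspension in heavy mineral oil. Daily oral gavage began on the day of adjuvant injection and ran for the 21 days, with drug suspended in 1% gum tragacanth or a corn oil-water emulsion. At the end the rats were sacrificed and the small intestine and stomach were examined for ulcers. Results are given as animals with ulcers/animals tested.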"}, "[5]": {"organism": "Rattus norvegicus", "assay": "Compound was evaluated for highest non-ulcerogenic dose (less than 50% ulcer incidence)", "type": "functional", "conditions": "read-out: ED50", "how_it_was_run": "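Taken from the 21-day adjuvant arthritis test in male Sprague-Dawley rats dosed orally each day from the day of adjuvant injection. Small intestines and stomachs were examined for ulceration at the end. The value is the highest dose giving less than 50% ulcer incidence.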"}, "[6]": {"system": "Rattus norvegicus", "assay": "Antiinflammatory efficacy is measured by the percent inhibition of paw volume during the 3 week adjuvant arthritis test at 0.005 mM/kg (2.19 mg)", "type": "functional", "how_it_was_run": "(§2)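 Male Sprague-Dawley rats (200–230 g) were used in groups of eight. Each received 0.1 mL of 0.6% M. butyricum in heavy mineral oil into the plantar tissue of one hind paw. Daily oral gavage in 1% gum tragacanth or corn oil-water emulsion began on the injection day and ran 21 days. Total hind paw volume was measured by mercury displacement, and inhibition was taken versus vehicle-treated adjuvant controls.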"}, "[7]": {"system": "Rattus norvegicus", "assay": "Ulcerogenicity was measured in intestine during the 3 week adjuvant arthritis test, no of animals with ulcers out of animals tested at 0.08 mM/kg (35.0 mg) was reported; toxic", "type": "functional, organism-based", "how_it_was_run": "as §1"}, "[8]": {"system": "Rattus norvegicus", "assay": "Ulcerogenicity was measured in intestine during the 3 week adjuvant arthritis test, no of animals with ulcers out of 8 animals tested at 0.02 mM/kg (8.76 mg) was reported", "type": "functional", "how_it_was_run": "(§3)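 In the 21-day adjuvant arthritis model, male Sprague-Dawley rats (200–230 g) received an M. butyricum mineral-oil suspension into one hind paw. They were dosed daily by gavage from the day of injection. At the end of the study the rats were killed, and the small intestines were examined for ulcers. Results are given as the number of ulcerated animals over the number tested.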"}, "[9]": {"system": "Rattus norvegicus", "assay": "Antiinflammatory efficacy is measured by the weight gain in rats during the 3 week adjuvant arthritis test at 0.02 mM/kg (8.76 mg)", "type": "functional", "how_it_was_run": "(§4)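 Rats were adjuvant-injected (M. butyricum in mineral oil, one hind paw) or given a mineral-oil placebo. They were dosed by gavage daily for 21 days from the injection day, with vehicle only for both control groups, then weighed at the end. Weight gain % = (treated − adjuvant control)/(negative control − adjuvant control) × 100.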"}, "[10]": {"system": "Rattus norvegicus", "assay": "Antiinflammatory efficacy is measured by the weight gain in rats during the 3 week adjuvant arthritis test at 0.005 mM/kg (2.19 mg)", "type": "functional", "how_it_was_run": "as §4"}, "[11]": {"system": "Rattus norvegicus", "assay": "Antiinflammatory efficacy is measured by the percent inhibition of paw volume during the 3 week adjuvant arthritis test at 0.02 mM/kg (8.76 mg)", "type": "functional", "how_it_was_run": "as §2"}, "[12]": {"system": "Rattus norvegicus", "assay": "Potency relative to phenylbutazone at 0.005 mM/kg", "type": "functional"}, "[13]": {"system": "Rattus norvegicus", "assay": "Ulcerogenicity was measured in intestine during the 3 week adjuvant arthritis test, no of animals with ulcers out of 4 animals tested at 0.02 mM/kg (8.07 mg) was reported", "type": "functional", "how_it_was_run": "as §3"}, "[14]": {"organism": "Rattus norvegicus", "assay": "Effective Dose 50 is the amount of material required to produce effect in 50% of an animal population", "type": "functional"}, "[15]": {"system": "Rattus norvegicus", "assay": "Ulcerogenicity was measured in intestine during the 3 week adjuvant arthritis test, no of animals with ulcers out of 15 animals tested at 0.08 mM/kg (32.3 mg) was reported", "type": "functional", "how_it_was_run": "as §3"}, "[16]": {"system": "Rattus norvegicus", "assay": "Antiinflammatory efficacy is measured by the weight gain in rats during the 3 week adjuvant arthritis test at 0.08 mM/kg (32.3 mg)", "type": "functional", "how_it_was_run": "as §4"}, "[17]": {"system": "Rattus norvegicus", "assay": "The percent inhibition was calculated from the average differences in hind paw volume between the adjuvant injected controls and the adjuvant-injected medicated rats at 0.08 mmol/kg; 80-89", "type": "functional"}, "[18]": {"system": "Rattus norvegicus", "assay": "Ulcerogenicity was measured in stomach during the 3 week adjuvant arthritis test, no of animals with ulcers out of 4 animals tested at 0.02 mM/kg (8.07 mg) was reported", "type": "functional", "how_it_was_run": "as §1"}, "[19]": {"system": "Rattus norvegicus", "assay": "Ulcerogenicity was measured in stomach during the 3 week adjuvant arthritis test, no of animals with ulcers out of 15 animals tested at 0.08 mM/kg (32.3 mg) was reported", "type": "functional", "how_it_was_run": "as §1"}, "[20]": {"system": "Rattus norvegicus", "assay": "Ulcerogenicity was measured in intestine during the 3 week adjuvant arthritis test, no of animals with ulcers out of tested animals at 0.16 mM/kg (64.6 mg) was reported; Toxic", "type": "functional, organism-based", "how_it_was_run": "as §1"}, "[21]": {"system": "Rattus norvegicus", "assay": "Antiinflammatory efficacy is measured by the percent inhibition of paw volume during the 3 week adjuvant arthritis test at 0.02 mM/kg (8.07 mg)", "type": "functional", "how_it_was_run": "as §2"}, "[22]": {"system": "Rattus norvegicus", "assay": "Antiinflammatory efficacy is measured by the percent inhibition of paw volume during the 3 week adjuvant arthritis test at 0.08 mM/kg (32.3 mg)", "type": "functional", "how_it_was_run": "as §2"}, "[23]": {"system": "Rattus norvegicus", "assay": "Antiinflammatory efficacy is measured by the weight gain in rats during the 3 week adjuvant arthritis test at 0.005 mM/kg (2.02 mg)", "type": "functional", "how_it_was_run": "as §4"}, "[24]": {"system": "Rattus norvegicus", "assay": "Antiinflammatory efficacy is measured by the weight gain in rats during the 3 week adjuvant arthritis test at 0.02 mM/kg (8.07 mg)", "type": "functional", "how_it_was_run": "as §4"}, "[25]": {"organism": "Mus musculus", "assay": "Effective Dose 50 is the amount of material required to elicit analgesic effect in 50% of an animal population"}, "[26]": {"system": "Rattus norvegicus", "assay": "The mean increase in paw volume was compared between drug treated groups and placebo to calculate the percent inhibition in rats at 0.02 mmol/kg by carrageenan Edema Assay; 30-39", "type": "functional", "conditions": "Rattus norvegicus"}, "[27]": {"system": "Rattus norvegicus", "assay": "Antiinflammatory efficacy is measured by the percent inhibition of paw volume during the 3 week adjuvant arthritis test at 0.005 mM/kg (2.02 mg)", "type": "functional", "how_it_was_run": "as §2"}, "[28]": {"system": "Rattus norvegicus", "assay": "Ulcerogenicity was measured in stomach during the 3 week adjuvant arthritis test.(animals with ulcers/animals in test) at 0.0014 mM/kg (0.50 mg)", "type": "functional", "how_it_was_run": "as §1"}, "[29]": {"system": "Rattus norvegicus", "assay": "Antiinflammatory efficacy is measured by the percent inhibition of paw volume during the 3 week adjuvant arthritis test at 0.0014 mM/kg (0.50 mg)", "type": "functional", "how_it_was_run": "as §2"}, "[30]": {"system": "Rattus norvegicus", "assay": "Potency relative to phenylbutazone at 0.0014 mM/kg", "type": "functional"}, "[31]": {"system": "Rattus norvegicus", "assay": "Ulcerogenicity was measured in intestine during the 3 week adjuvant arthritis test.(animals with ulcers/animals in test) at 0.0014 mM/kg (0.50 mg)", "type": "functional", "how_it_was_run": "as §1"}, "[32]": {"system": "Rattus norvegicus", "assay": "Antiinflammatory efficacy is measured by the weight gain in rats during the 3 week adjuvant arthritis test at 0.008 mM/kg (2.86 mg)", "type": "functional", "how_it_was_run": "as §4"}, "[33]": {"system": "Rattus norvegicus", "assay": "Ulcerogenicity was measured in stomach during the 3 week adjuvant arthritis test.(animals with ulcers/animals in test) at 0.008 mM/kg (2.86 mg)", "type": "functional", "how_it_was_run": "as §1"}, "[34]": {"system": "Rattus norvegicus", "assay": "Antiinflammatory efficacy is measured by the weight gain in rats during the 3 week adjuvant arthritis test at 0.011 mM/kg (3.94 mg)", "type": "functional", "how_it_was_run": "as §4"}, "[35]": {"system": "Rattus norvegicus", "assay": "Ulcerogenicity was measured in intestine during the 3 week adjuvant arthritis test.(animals with ulcers/animals in test) at 0.008 mM/kg (2.86 mg)", "type": "functional", "how_it_was_run": "as §1"}, "[36]": {"system": "Rattus norvegicus", "assay": "Antiinflammatory efficacy is measured by the weight gain in rats during the 3 week adjuvant arthritis test at 0.0014 mM/kg (0.50 mg)", "type": "functional", "how_it_was_run": "as §4"}}, "data": [{"molecule": "CC1CCCC(C)N1CCc1cccc(C(O)c2ccccc2)c1", "note": "(stereo not drawn)", "values": [{"measurement": "inhibition in vivo at 80 µmol/kg", "setting": "[1]", "value": 50, "unit": "%"}, {"measurement": "inhibition in vivo at 20 µmol/kg", "setting": "[2]", "value": 0, "unit": "%"}]}, {"molecule": "CC(CN1CCCCC1CC1CCCCC1)c1cccc(C(=O)c2ccc(Cl)cc2)c1", "note": "(stereo not drawn)", "values": [{"measurement": "inhibition in vivo at 20 µmol/kg", "setting": "[3]", "value": 50, "unit": "%"}, {"measurement": "Ulcerogenic index", "setting": "[4]", "value": 0}, {"measurement": "highest non-ulcerogenic dose", "setting": "[5]", "value": 3, "unit": "µmol/kg"}, {"measurement": "Inhibition", "setting": "[6]", "value": 62, "unit": "%"}, {"measurement": "Ulcerogenic index", "setting": "[7]", "value": "Toxic"}, {"measurement": "Ulcerogenic index", "setting": "[8]", "value": 0}, {"measurement": "Weight gain", "setting": "[9]", "value": 89, "unit": "%"}, {"measurement": "Weight gain", "setting": "[10]", "value": 34, "unit": "%"}, {"measurement": "Inhibition", "setting": "[11]", "value": 90, "unit": "%"}, {"measurement": "Relative potency", "setting": "[12]", "value": 11.9, "unit": "%"}]}, {"molecule": "CC(CN1CCCCC1CC1CCCCC1)c1cccc(C(=O)c2ccccc2)c1", "note": "(stereo not drawn)", "values": [{"measurement": "Ulcerogenic index", "setting": "[13]", "value": 1}, {"measurement": "ED50", "setting": "[14]", "value": 3, "unit": "µmol/kg"}, {"measurement": "Ulcerogenic index", "setting": "[15]", "value": 4}, {"measurement": "Weight gain", "setting": "[16]", "value": 82, "unit": "%"}, {"measurement": "inhibition in vivo at 80 µmol/kg", "setting": "[17]", "value": 80, "unit": "%"}, {"measurement": "Ulcerogenic index", "setting": "[18]", "value": 0}, {"measurement": "Ulcerogenic index", "setting": "[19]", "value": 1}, {"measurement": "Ulcerogenic index", "setting": "[20]", "value": "Toxic"}, {"measurement": "Inhibition", "setting": "[21]", "value": 79, "unit": "%"}, {"measurement": "Inhibition", "setting": "[22]", "value": 90, "unit": "%"}, {"measurement": "Weight gain", "setting": "[23]", "value": 27, "unit": "%"}, {"measurement": "Weight gain", "setting": "[24]", "value": 55, "unit": "%"}, {"measurement": "ED50", "setting": "[25]", "value": 55, "unit": "mg/kg"}, {"measurement": "inhibition in vivo at 20 µmol/kg", "setting": "[26]", "value": 30, "unit": "%"}, {"measurement": "Inhibition", "setting": "[27]", "value": 56, "unit": "%"}, {"measurement": "Relative potency", "setting": "[12]", "value": 8.7, "unit": "%"}]}, {"molecule": "COc1ccc2c(c1)c(CC(=O)O)c(C)n2C(=O)c1ccc(Cl)cc1", "note": "[INDOMETHACIN]", "values": [{"measurement": "highest non-ulcerogenic dose", "setting": "[5]", "value": 0.4, "unit": "µmol/kg"}, {"measurement": "Ulcerogenic index", "setting": "[28]", "value": 6}, {"measurement": "Inhibition", "setting": "[29]", "value": 63, "unit": "%"}, {"measurement": "Potency", "setting": "[30]", "value": 20, "unit": "%"}, {"measurement": "Ulcerogenic index", "setting": "[31]", "value": 3}, {"measurement": "Weight gain", "setting": "[32]", "value": 48, "unit": "%"}, {"measurement": "Ulcerogenic index", "setting": "[33]", "value": 5}, {"measurement": "Weight gain", "setting": "[34]", "value": 38, "unit": "%"}, {"measurement": "Ulcerogenic index", "setting": "[35]", "value": 17}, {"measurement": "Weight gain", "setting": "[36]", "value": 14, "unit": "%"}]}]}
